In ChEMBL document CHEMBL3102840, “Synthesis and anti-proliferative activity of aromatic substituted 5-((1-benzyl-1H-indol-3-yl)methylene)-1,3-dimethylpyrimidine-2,4,6(1H,3H,5H)-trione analogs against human tumor cell lines” (2014):

Legend:
Assay type in all cases: functional
MDA-MB-468 [1] = experiment: Cytotoxicity against human MDA-MB-468 cells assessed as growth inhibition at 10 uM after 48 hrs by SRB assay; settings: MDA-MB-468, 48 h, read-out: GI
In short: (§1)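 Single-dose screen at 10µM across the sixty-cell-line panel. Percentage growth is derived from SRB-stain OD taken just before compound exposure, after 48 hrs exposure, and in vehicle-treated controls. Negative values indicate cytotoxicity.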

TK-10 [2] = experiment: Cytotoxicity against human TK10 cells assessed as growth inhibition at 10 uM after 48 hrs by SRB assay; settings: TK-10, 48 h, read-out: GI; in short: as §1
A498 [3] = experiment: Cytotoxicity against human A498 cells assessed as growth inhibition at 10 uM after 48 hrs by SRB assay; settings: A498, 48 h, read-out: GI; in short: as §1
[4] = Cytotoxicity against human OVCAR5 cells assessed as growth inhibition at 10 uM after 48 hrs by SRB assay; settings: OVCAR-5, 48 h, read-out: GI; in short: as §1
NCI-H226 [5] = experiment: Cytotoxicity against human NCI-H226 cells assessed as growth inhibition at 10 uM after 48 hrs by SRB assay; settings: NCI-H226, 48 h, read-out: GI; in short: as §1
MDA-MB-468 [6] = experiment: Cytotoxicity against human MDA-MB-468 cells after 48 hrs by SRB assay; settings: MDA-MB-468, 48 h
In short: (§2)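 Five-dose run from the sixty-line panel, at 10−4, 10−5, 10−6, 10−7 and 10−8 M. SRB-stain OD is read just before compound addition, after 48 hrs of exposure, and in vehicle controls, giving percentage growth; negative growth indicates cytotoxicity. GI50 is the concentration giving 50% reduction in net protein increase versus control cells. LC50 is the concentration lethal to 50% of cells.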

BT-549 = experiment: Cytotoxicity against human BT549 cells after 48 hrs by SRB assay; settings: BT-549, 48 h; in short: as §2
T47D = experiment: Cytotoxicity against human T47D cells after 48 hrs by SRB assay; in short: as §2
MDA-MB-231 = experiment: Cytotoxicity against human MDA-MB-231 cells after 48 hrs by SRB assay; settings: MDA-MB-231, 48 h; in short: as §2
MCF7 = experiment: Cytotoxicity against human MCF7 cells after 48 hrs by SRB assay; settings: MCF7, 48 h; in short: as §2
SN12C = experiment: Cytotoxicity against human SN12C cells after 48 hrs by SRB assay; in short: as §2
TK-10 [7] = experiment: Cytotoxicity against human TK10 cells after 48 hrs by SRB assay; settings: TK-10, 48 h; in short: as §2
A498 [8] = experiment: Cytotoxicity against human A498 cells after 48 hrs by SRB assay; settings: A498, 48 h; in short: as §2
RXF 393 = experiment: Cytotoxicity against human RXF393 cells after 48 hrs by SRB assay; settings: RXF 393, 48 h; in short: as §2
SK-OV-3 = experiment: Cytotoxicity against human SKOV3 cells after 48 hrs by SRB assay; settings: SK-OV-3, 48 h; in short: as §2
786-0 = experiment: Cytotoxicity against human 786-0 cells after 48 hrs by SRB assay; settings: 786-0, 48 h; in short: as §2
[9] = Cytotoxicity against human NCI-ADR-RES cells after 48 hrs by SRB assay; in short: as §2
OVCAR-8 = experiment: Cytotoxicity against human OVCAR8 cells after 48 hrs by SRB assay; settings: OVCAR-8, 48 h; in short: as §2
[10] = Cytotoxicity against human OVCAR5 cells after 48 hrs by SRB assay; settings: OVCAR-5, 48 h; in short: as §2
IGROV-1 = experiment: Cytotoxicity against human IGROV1 cells after 48 hrs by SRB assay; settings: IGROV-1, 48 h; in short: as §2
UACC-62 = experiment: Cytotoxicity against human UACC62 cells after 48 hrs by SRB assay; settings: UACC-62, 48 h; in short: as §2
[11] = Cytotoxicity against human UACC257 cells after 48 hrs by SRB assay; settings: UACC-257, 48 h; in short: as §2
SK-MEL-2 = experiment: Cytotoxicity against human SK-MEL-2 cells after 48 hrs by SRB assay; settings: SK-MEL-2, 48 h; in short: as §2
SK-MEL-5 = experiment: Cytotoxicity against human SK-MEL-5 cells after 48 hrs by SRB assay; settings: SK-MEL-5, 48 h; in short: as §2
MDA-MB-435 = experiment: Cytotoxicity against human MDA-MB-435 cells after 48 hrs by SRB assay; settings: MDA-MB-435, 48 h; in short: as §2
LOX IMVI = experiment: Cytotoxicity against human LOXIMVI cells after 48 hrs by SRB assay; in short: as §2
SNB-19 = experiment: Cytotoxicity against human SNB19 cells after 48 hrs by SRB assay; settings: SNB-19, 48 h; in short: as §2
SF-295 = experiment: Cytotoxicity against human SF295 cells after 48 hrs by SRB assay; settings: SF-295, 48 h; in short: as §2
SW-620 = experiment: Cytotoxicity against human SW620 cells after 48 hrs by SRB assay; settings: SW-620, 48 h; in short: as §2
HCT-116 = experiment: Cytotoxicity against human HCT116 cells after 48 hrs by SRB assay; settings: HCT-116, 48 h; in short: as §2
COLO 205 = experiment: Cytotoxicity against human COLO205 cells after 48 hrs by SRB assay; settings: COLO 205, 48 h; in short: as §2
NCI-H460 = experiment: Cytotoxicity against human NCI-H460 cells after 48 hrs by SRB assay; settings: NCI-H460, 48 h; in short: as §2
NCI-H23 = experiment: Cytotoxicity against human NCI-H23 cells after 48 hrs by SRB assay; settings: NCI-H23, 48 h; in short: as §2
NCI-H226 [12] = experiment: Cytotoxicity against human NCI-H226 cells after 48 hrs by SRB assay; settings: NCI-H226, 48 h; in short: as §2
HOP-62 = experiment: Cytotoxicity against human HOP62 cells after 48 hrs by SRB assay; settings: HOP-62, 48 h; in short: as §2
K562 = experiment: Cytotoxicity against human K562 cells after 48 hrs by SRB assay; settings: K562, 48 h; in short: as §2
SR = experiment: Cytotoxicity against human SR cells after 48 hrs by SRB assay; in short: as §2
[13] = read-out: LC50 (the source's name)

What does the source list for `COC(=O)c1ccc2c(c1)c(C=C1C(=O)N(C)C(=O)N(C)C1=O)cn2Cc1ccc(S(=O)(=O)c2ccccc2)cc1`?
inhibition of growth at 10 µM (MDA-MB-468 [1]): 88%; inhibition of growth at 10 µM (TK-10 [2]): 100%; inhibition of growth at 10 µM (A498 [3]): 83%; inhibition of growth at 10 µM [4]: 108%; inhibition of growth at 10 µM (NCI-H226 [5]): 98%

With `CN1C(=O)C(=Cc2cn(Cc3ccc(F)cc3)c3ccc(Cl)cc23)C(=O)N(C)C1=O` as the molecule, how does the inhibition of growth at 10 µM (MDA-MB-468 [1]) read?
Its inhibition of growth at 10 µM is -70%.

What about the inhibition of growth at 10 µM (TK-10 [2]) of the same molecule?
Its inhibition of growth at 10 µM is 19%.

And the inhibition of growth at 10 µM (A498 [3])?
Its inhibition of growth at 10 µM is -95%.

What about the inhibition of growth at 10 µM [4] of the same molecule?
Its inhibition of growth at 10 µM is -19%.

And the inhibition of growth at 10 µM (NCI-H226 [5])?
The inhibition of growth at 10 µM was -79%.

Which results are given for `COc1ccc(Cn2cc(C=C3C(=O)N(C)C(=O)N(C)C3=O)c3ccccc32)cc1`?
GI50 (MDA-MB-468 [6]): 0.04 µM; LC50 (MDA-MB-468 [6]): 0.76 µM; GI50 (BT-549): 4.94 µM; CC50 (BT-549; [13]): > 100 µM; GI50 (T47D): 3.53 µM; LC50 (T47D): > 100 µM; GI50 (MDA-MB-231): 5.86 µM; CC50 (MDA-MB-231; [13]): > 100 µM; GI50 (MCF7): 5.26 µM; LC50 (MCF7): > 100 µM; GI50 (SN12C): 12.5 µM; CC50 (SN12C; [13]): > 100 µM; GI50 (TK-10 [7]): 0.1 µM; CC50 (TK-10 [7]; [13]): 72.5 µM; GI50 (A498 [8]): 0.06 µM; LC50 (A498 [8]): 5.27 µM; GI50 (RXF 393): 14.8 µM; LC50 (lethal concentration, 50%) (RXF 393): > 100 µM; GI50 (SK-OV-3): 5.03 µM; LC50 (SK-OV-3): > 100 µM; GI50 (786-0): 11.2 µM; LC50 (786-0): > 100 µM; GI50 [9]: 3.59 µM; CC50 [9, 13]: > 100 µM; GI50 (OVCAR-8): 13.4 µM; CC50 (OVCAR-8; [13]): 88.6 µM; GI50 [10]: 0.02 µM; CC50 [10, 13]: > 100 µM; GI50 (IGROV-1): 1.93 µM; CC50 (IGROV-1; [13]): > 100 µM; GI50 (UACC-62): 0.9 µM; LC50 (UACC-62): 68 µM; GI50 [11]: 1.54 µM; CC50 [11, 13]: 38.2 µM; GI50 (SK-MEL-2): 2.78 µM; GI50 (SK-MEL-5): 5.08 µM; LC50 (SK-MEL-5): 64.4 µM; GI50 (MDA-MB-435): 3.29 µM; LC50 (MDA-MB-435): > 100 µM; GI50 (LOX IMVI): 5.45 µM; CC50 (LOX IMVI; [13]): > 100 µM; GI50 (SNB-19): 15.8 µM; LC50 (SNB-19): > 100 µM; GI50 (SF-295): 1.54 µM; LC50 (SF-295): > 100 µM; GI50 (SW-620): 6.89 µM; CC50 (SW-620; [13]): > 100 µM; GI50 (HCT-116): 5.01 µM; LC50 (HCT-116): > 100 µM; GI50 (COLO 205): 0.63 µM; CC50 (COLO 205; [13]): 45.3 µM; GI50 (NCI-H460): 0.81 µM; CC50 (NCI-H460; [13]): 82.8 µM; GI50 (NCI-H23): 4.67 µM; LC50 (NCI-H23): > 100 µM; GI50 (NCI-H226 [12]): 1.44 µM; CC50 (NCI-H226 [12]; [13]): 53.9 µM; GI50 (HOP-62): 6.22 µM; CC50 (HOP-62; [13]): > 100 µM; GI50 (K562): 2.18 µM; CC50 (K562; [13]): > 100 µM; GI50 (SR): 5.43 µM; LC50 (lethal concentration, 50%) (SR): > 100 µM; inhibition of growth at 10 µM (MDA-MB-468 [1]): -65%; inhibition of growth at 10 µM (TK-10 [2]): -12%; inhibition of growth at 10 µM (A498 [3]): -92%; inhibition of growth at 10 µM [4]: -38%; inhibition of growth at 10 µM (NCI-H226 [5]): -55%
